This is an account of results in paper PMC10753549 (ACS Omega, 2023).

Where a name gives a salt, the structure may show the parent alone.

Data set [1] relates to brine shrimp (Artemia salina). As to the kind of experiment: Brine shrimp lethality bioassay.
The next data set relates to Zika virus strain MR766. As to the kind of experiment: Anti-ZIKV viral immunofluorescence assay in Vero cells. The data set is classed as cell-based, Zika virus (MR766 Africa lineage). A digest of the protocol:
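Vero cells kept in DMEM with 10% FBS, 1% penicillin/streptomycin and 2 mM L-glutamine. They were pretreated with test compound at ten concentrations, then infected with MR766 virus stock grown in C6/36 mosquito cells (5 μL inoculum per well). After 24 h the cells were fixed in 4% paraformaldehyde and read by immunofluorescence. Mycophenolic acid was the positive control. EC50 came from 10-point dose–response curves in triplicate. CC50 was measured in uninfected Vero cells, and SI = CC50/EC50.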

A short description of data set [2]: Cytotoxicity assay on Vero cells. Format: cell-based. The settings on record: African green monkey, virus-uninfected Vero cells, CC50 (50% cytotoxic concentration), 10-point dose–response curves in triplicate. Summed up:
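Vero cells were grown in DMEM with 10% FBS, 1% penicillin/streptomycin and 2 mM L-glutamine. Virus-uninfected cells were exposed to test compound at ten concentrations. CC50 was calculated from the 10-point dose–response curves, run in triplicate.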

In the next data set the test system is ZIKV. The settings on record: read-out: EC50 (anti-ZIKV); in vitro assays; ref Pathak et al. (2020) [49]; cited from earlier work.
The next data set relates to ZIKV NS3 protease. The settings on record: read-out: IC50 (viral protease); ref Pathak et al. (2020) [49]; cited from earlier work.
In the next data set the test system is NS2B-NS3 protease. The following applies: NS2B-NS3 inhibitors; cited from earlier work.

In the case of `CN1[C@@H]2CC[C@H]1C[C@@H](OC(=O)C(CO)c1ccccc1)C2` (stereo partly shown) [Atropine SO4, Atropine sulfate monohydrate], the nauplii mortality entry in data set [1] (after 24 h) was “below 20%”.

As to `COc1ccc2cc3[n+](cc2c1OC)CCc1cc2c(cc1-3)OCO2` [Berberine chloride, berberine chloride], in data set [1] (at 125 μg/mL, 24 h), the nauplii mortality entry is reported as “all the nauplii were dead”. Moreover, the “LD50 (median lethal dose)” value in data set [1] (brine shrimp nauplii, 24 h, probit analysis of 6-point dose (16–500 μg/mL)) amounted to 27.0 µg/mL.

What is called CC50 is the concentration at which the toxic effect on the cells reaches its halfway point. Read a low CC50 as greater toxicity to the cells. Take `COc1c(C)c2c(c(O)c1C/C=C(\C)CCC(=O)O)C(=O)OC2` [MPA, mycophenolic acid]: the “SI: Selectivity index (CC50/EC50)” value with Zika virus strain MR766 (ZIKV MR766 / Vero cells) is over 1063. Further, the EC50 in the data set with Zika virus strain MR766 (Zika virus, Vero, 24 h, read-out: EC50 (median effective concentration)) was determined as 940 nM. Besides, the CC50 in data set [2] was over 1 mM. One may read the IC50 as the concentration needed to halve the response being measured. As for `C=C[C@@H]1C[C@]1(NC(=O)[C@@H]1C[C@@H](Oc2ncc(OC)c3ccc(Cl)cc23)CN1C(=O)[C@@H](NC(=O)OC(C)(C)C)C(C)(C)C)C(=O)NS(=O)(=O)C1CC1` [asunaprevir], the EC50 with ZIKV was 4.7 µM. In addition, the IC50 in the data set with ZIKV NS3 protease was 6 µM. As for `CC(C)C[C@H]1C(=O)N2CCC[C@H]2[C@]2(O)O[C@](NC(=O)[C@@H]3C=C4c5cccc6[nH]c(Br)c(c56)C[C@H]4N(C)C3)(C(C)C)C(=O)N12` [bromocriptine], the half-maximal inhibitory concentration (IC50) with NS2B-NS3 protease was 21.6 µM. Turning to `CO[C@@H]1[C@@H](OC(N)=O)[C@@H](O)[C@H](Oc2ccc3c(O)c(NC(=O)c4ccc(O)c(CC=C(C)C)c4)c(=O)oc3c2C)OC1(C)C` [novobiocin], the IC50 in the data set on NS2B-NS3 protease was 14.2 µM. With `COc1ccc2c(O[C@@H]3C[C@H]4C(=O)N[C@]5(C(=O)NS(=O)(=O)C6CC6)C[C@H]5/C=C\CCCCN(C)C(=O)[C@@H]4C3)cc(-c3nc(C(C)C)cs3)nc2c1C` [simeprevir], the IC50 in the data set with ZIKV NS3 protease is 2.6 µM. For the compound `Oc1cccc(-c2c3nc(c(-c4cccc(O)c4)c4ccc([nH]4)c(-c4cccc(O)c4)c4nc(c(-c5cccc(O)c5)c5ccc2[nH]5)CC4)C=C3)c1` [temoporfin], the IC50 in the data set on NS2B-NS3 protease was 1.1 µM. Consider erythrosine B, for which the IC50 with NS2B-NS3 protease is 1.7 µM.
